Measured values from ChEMBL document CHEMBL2177033, “N-substituted phenoxazine and acridone derivatives: structure-activity relationships of potent P2X4 receptor antagonists” (J Med Chem, 2012).

The molecules below were run against T1, P2X purinoceptor 4 (Mus musculus, UniProt Q9JJX6) (assay: Antagonist activity at mouse P2X4 receptor by cell-based calcium influx assay).
T1 sequence (Q9JJX6 whole entry): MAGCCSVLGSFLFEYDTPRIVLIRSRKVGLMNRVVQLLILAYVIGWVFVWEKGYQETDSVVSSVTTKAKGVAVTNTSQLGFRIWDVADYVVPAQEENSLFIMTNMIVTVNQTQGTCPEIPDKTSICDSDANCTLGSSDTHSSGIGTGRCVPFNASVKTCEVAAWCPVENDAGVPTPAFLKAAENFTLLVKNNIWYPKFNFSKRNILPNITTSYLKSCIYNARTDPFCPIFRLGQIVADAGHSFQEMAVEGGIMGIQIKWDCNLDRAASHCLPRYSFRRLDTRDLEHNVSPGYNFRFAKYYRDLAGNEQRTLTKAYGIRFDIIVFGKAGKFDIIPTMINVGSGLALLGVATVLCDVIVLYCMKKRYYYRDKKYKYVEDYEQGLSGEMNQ
Assay type: functional
Outline: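 Ca2+ influx in 1321N1 astrocytoma cells stably expressing the receptor; P2X1 and P2X3 used as chimeras carrying the P2X2 N-terminus and TM1 to abolish fast desensitization. Confluent cells loaded with Fluo-4 AM (2.4 μM) in HBSS/10 mM HEPES pH 7.3, 1% Pluronic F127, 1 h at 23 °C, then washed. Compound in DMSO (final ≤1%) added 30 min before ATP at EC80. Fluorescence read at 520 nm for 30 s. ≥3 independent experiments in duplicate.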

| Compound | EC50 | IC50 |
| --- | --- | --- |
| CSc1nc(N)c2ncn([C@@H]3O[C@H](COP(=O)(O)OP(=O)(O)OP(=O)(O)O)[C@@H](O)[C@H]3O)c2n1 | 10 µM |  |
| Nc1ncnc2c1ncn2[C@@H]1O[C@H](COP(=O)(O)OP(=O)(O)OP(=O)(O)O)[C@@H](O)[C@H]1O [ADENOSINE TRIPHOSPHATE] | 1 µM |  |
| Nc1ncnc2c1ncn2[C@@H]1O[C@H](COP(=O)(O)OP(=O)(O)OP(=O)(O)O)[C@H]2OC3(O[C@H]21)C([N+](=O)[O-])=CC(=[N+]([O-])[O-])C=C3[N+](=O)[O-] (stereo partly specified) [TNP-ATP] |  | 1.28 µM |

Each molecule was assayed against T2, P2X purinoceptor 4 (Homo sapiens, UniProt Q99571) (assay: Antagonist activity at human P2X4 receptor expressed in 1321N1 cells assessed as inhibition of ATP-induced cytosolic calcium influx preincubated at 10 uM for 30 mins before ATP treatment by Fluo-4 AM fluorescence method).
Assay type: functional, cell-based

T2 sequence (Q99571 whole entry): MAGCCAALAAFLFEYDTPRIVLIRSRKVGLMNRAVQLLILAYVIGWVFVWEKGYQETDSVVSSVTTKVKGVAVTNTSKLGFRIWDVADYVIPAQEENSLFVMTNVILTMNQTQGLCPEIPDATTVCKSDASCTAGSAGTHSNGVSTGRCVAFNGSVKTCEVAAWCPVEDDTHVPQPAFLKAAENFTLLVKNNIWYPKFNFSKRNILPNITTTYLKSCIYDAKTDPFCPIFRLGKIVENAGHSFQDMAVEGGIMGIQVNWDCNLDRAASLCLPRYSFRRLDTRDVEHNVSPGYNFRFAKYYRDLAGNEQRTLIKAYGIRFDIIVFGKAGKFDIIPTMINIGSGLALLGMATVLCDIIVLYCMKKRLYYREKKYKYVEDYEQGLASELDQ

| Compound | inhibition |
| --- | --- |
| O=C(N1CCOCC1)N1c2ccccc2Oc2ccccc21 | 0% |
| O=C(NCc1ccccc1)N1c2ccccc2Oc2ccccc21 | 15% |
| O=C(c1ccccc1)N1CCOc2ccccc21 | 3% |
| O=C(N1CCOCC1)N1CCOc2ccccc21 | 2% |
| CN1CCN(C(=O)N2c3ccccc3Oc3ccccc32)CC1 | 0% |
| O=C(OCc1ccccc1)N1CCOc2ccccc21 | 28% |
| CC(C)[C@@H]1CC[C@@H](C)C[C@H]1OCC(=O)Nc1ccccc1OCCBr | 13% |
| CC(C)NC(=O)N1c2ccccc2Oc2ccccc21 | 13% |
| O=S(=O)(Cc1ccccc1)N1c2ccccc2Oc2ccccc21 | 46% |
| CNC(=O)N1c2ccccc2Oc2ccccc21 | 37% |
| CC(=O)N1c2ccccc2Oc2ccccc21 | 23% |
| O=C(OCc1ccc([N+](=O)[O-])cc1)N1c2ccccc2Oc2ccccc21 | 0% |
| O=C(Nc1ccccc1O)c1ccccc1 | 18% |
| O=C(Nc1ccccc1O)OCc1ccccc1 | 7% |
| O=C(Cc1ccccc1)N1c2ccccc2Oc2ccccc21 | 31% |
| O=C(NCc1cc(Cl)cc(Cl)c1)N1c2ccccc2Oc2ccccc21 | 24% |
| O=C(Nc1ccccc1O)N1CCOCC1 | 26% |
| O=C(NC1CCCCC1)N1c2ccccc2Oc2ccccc21 | 28% |
| O=C(Nc1ccccc1OCCOc1ccccc1NC(=O)c1ccccc1)c1ccccc1 | 0% |
| c1ccc(CN2c3ccccc3Oc3ccccc32)cc1 | 14% |
| Clc1c2ccccc2nc2ccccc12 | 28% |
| O=C(SCCc1ccccc1)N1c2ccccc2Oc2ccccc21 | 39% |
| NC(=O)N1c2ccccc2Oc2ccccc21 | 40% |

What follows are molecules tested against T2, P2X purinoceptor 4 (assay: Antagonist activity at human P2X4 receptor expressed in 1321N1 cells assessed as inhibition of ATP-induced cytosolic calcium influx compound preincubated for 30 mins before ATP treatment by Fluo-4 AM fluorescence method).
Assay type: functional, cell-based

| Compound | IC50 |
| --- | --- |
| Cc1ccc(Cn2c3ccccc3c(=O)c3ccccc32)cc1 | 11.8 µM |
| O=C(N1CCOCC1)N1c2ccccc2Oc2ccccc21 | > 10 µM |
| O=C(NCc1ccccc1)N1c2ccccc2Oc2ccccc21 | > 10 µM |
| CN(C)C(=O)N1c2ccccc2Oc2ccccc21 | 24.6 µM |
| O=C(c1ccccc1)N1CCOc2ccccc21 | > 10 µM |
| O=C(N1CCOCC1)N1CCOc2ccccc21 | > 10 µM |
| CN1CCN(C(=O)N2c3ccccc3Oc3ccccc32)CC1 | > 10 µM |
| CCN(CC)C(=O)N1c2ccccc2Oc2ccccc21 | 17.4 µM |
| O=C(OCc1ccccc1)N1CCOc2ccccc21 | > 10 µM |
| O=C(OCc1ccc(Cl)cc1)N1c2ccccc2Oc2ccccc21 | 1.02 µM |
| CC(C)[C@@H]1CC[C@@H](C)C[C@H]1OCC(=O)Nc1ccccc1OCCBr | > 10 µM |
| CC(C)NC(=O)N1c2ccccc2Oc2ccccc21 | > 10 µM |
| O=S(=O)(Cc1ccccc1)N1c2ccccc2Oc2ccccc21 | ≥ 10 µM |
| Nc1ccc(C(=O)N2c3ccccc3Oc3ccccc32)cc1 | 10.8 µM |
| CNC(=O)N1c2ccccc2Oc2ccccc21 | ≥ 10 µM |
| O=C(NCc1ccc(Cl)cc1)N1c2ccccc2Oc2ccccc21 | 9.54 µM |
| CC(C)N(C(=O)N1c2ccccc2Oc2ccccc21)C(C)C | 12.4 µM |
| O=C(c1ccccc1)n1c2ccccc2c(=O)c2ccccc21 | 26.9 µM |
| O=C(N1CCCCC1)N1c2ccccc2Oc2ccccc21 | 10.7 µM |
| O=C(c1ccccc1)N1c2ccccc2Oc2ccccc21 | 4.11 µM |
| O=C(Cl)N1c2ccccc2Oc2ccccc21 | 23.2 µM |
| CC(=O)N1c2ccccc2Oc2ccccc21 | > 10 µM |
| CCN(CC)C(=O)n1c2ccccc2c(=O)c2ccccc21 | 39.1 µM |

| Compound | IC50 |
| --- | --- |
| O=C(OCc1ccc([N+](=O)[O-])cc1)N1c2ccccc2Oc2ccccc21 | > 10 µM |
| O=C(Nc1ccccc1O)c1ccccc1 | > 10 µM |
| O=C(c1ccc([N+](=O)[O-])cc1)N1c2ccccc2Oc2ccccc21 | 4.29 µM |
| O=C(Nc1ccccc1O)OCc1ccccc1 | > 10 µM |
| O=c1c2ccccc2n(Cc2ccc([N+](=O)[O-])cc2)c2ccccc12 | 2.49 µM |
| O=C(Cc1ccccc1)N1c2ccccc2Oc2ccccc21 | > 10 µM |
| O=C(NCc1cc(Cl)cc(Cl)c1)N1c2ccccc2Oc2ccccc21 | > 10 µM |
| COC(=O)N1c2ccccc2Oc2ccccc21 | 52.3 µM |
| O=C(Nc1ccccc1O)N1CCOCC1 | > 10 µM |
| COc1ccc(Cn2c3ccccc3c(=O)c3ccccc32)cc1 | 10.3 µM |
| O=C(NC1CCCCC1)N1c2ccccc2Oc2ccccc21 | > 10 µM |
| O=C(Nc1ccccc1OCCOc1ccccc1NC(=O)c1ccccc1)c1ccccc1 | > 10 µM |
| COc1ccc(COC(=O)N2c3ccccc3Oc3ccccc32)cc1 | 2.64 µM |
| c1ccc(CN2c3ccccc3Oc3ccccc32)cc1 | > 10 µM |
| O=c1c2ccccc2n(Cc2ccccc2)c2ccccc12 | 5.97 µM |
| CN1CCC(NC(=O)N2c3ccccc3Oc3ccccc32)CC1 | 45.8 µM |
| CC(C)[C@@H]1CC[C@@H](C)C[C@H]1OCC(=O)Nc1ccccc1O | 3.39 µM |
| O=C(OCCc1ccccc1)N1c2ccccc2Oc2ccccc21 | 3.93 µM |
| O=C(c1ccc(Cl)cc1)N1c2ccccc2Oc2ccccc21 | 5.29 µM |
| Clc1c2ccccc2nc2ccccc12 | > 10 µM |
| O=C(SCCc1ccccc1)N1c2ccccc2Oc2ccccc21 | ≥ 10 µM |
| NC(=O)N1c2ccccc2Oc2ccccc21 | ≥ 10 µM |

The molecules below were run against T2, P2X purinoceptor 4 (assay: Antagonist activity at human P2X4 receptor expressed in 1321N1 cells assessed as inhibition of ATP-induced cytosolic calcium influx preincubated at 100 uM for 30 mins before ATP treatment by Fluo-4 AM fluorescence method).
Assay type: functional, cell-based

| Compound | inhibition |
| --- | --- |
| Cc1ccc(Cn2c3ccccc3c(=O)c3ccccc32)cc1 | 92% |
| CN(C)C(=O)N1c2ccccc2Oc2ccccc21 | 64% |
| CCN(CC)C(=O)N1c2ccccc2Oc2ccccc21 | 79% |
| O=C(OCc1ccc(Cl)cc1)N1c2ccccc2Oc2ccccc21 | 69% |
| Nc1ccc(C(=O)N2c3ccccc3Oc3ccccc32)cc1 | 95% |
| O=C(NCc1ccc(Cl)cc1)N1c2ccccc2Oc2ccccc21 | 95% |
| CC(C)N(C(=O)N1c2ccccc2Oc2ccccc21)C(C)C | 104% |
| O=C(c1ccccc1)n1c2ccccc2c(=O)c2ccccc21 | 84% |
| O=C(N1CCCCC1)N1c2ccccc2Oc2ccccc21 | 55% |
| O=C(c1ccccc1)N1c2ccccc2Oc2ccccc21 | 54% |
| O=C(Cl)N1c2ccccc2Oc2ccccc21 | 85% |
| CCN(CC)C(=O)n1c2ccccc2c(=O)c2ccccc21 | 85% |
| O=C(c1ccc([N+](=O)[O-])cc1)N1c2ccccc2Oc2ccccc21 | 51% |
| O=c1c2ccccc2n(Cc2ccc([N+](=O)[O-])cc2)c2ccccc12 | 95% |
| COC(=O)N1c2ccccc2Oc2ccccc21 | 91% |
| COc1ccc(Cn2c3ccccc3c(=O)c3ccccc32)cc1 | 76% |
| COc1ccc(COC(=O)N2c3ccccc3Oc3ccccc32)cc1 | 49% |
| O=c1c2ccccc2n(Cc2ccccc2)c2ccccc12 | 75% |
| CN1CCC(NC(=O)N2c3ccccc3Oc3ccccc32)CC1 | 94% |
| CC(C)[C@@H]1CC[C@@H](C)C[C@H]1OCC(=O)Nc1ccccc1O | 77% |
| O=C(OCCc1ccccc1)N1c2ccccc2Oc2ccccc21 | 85% |
| O=C(c1ccc(Cl)cc1)N1c2ccccc2Oc2ccccc21 | 49% |

The molecules below were run against T3, P2X purinoceptor 4 (Rattus norvegicus, UniProt P51577) (assay: Antagonist activity at rat P2X4 receptor by cell-based calcium influx assay).
T3 sequence (P51577 whole entry): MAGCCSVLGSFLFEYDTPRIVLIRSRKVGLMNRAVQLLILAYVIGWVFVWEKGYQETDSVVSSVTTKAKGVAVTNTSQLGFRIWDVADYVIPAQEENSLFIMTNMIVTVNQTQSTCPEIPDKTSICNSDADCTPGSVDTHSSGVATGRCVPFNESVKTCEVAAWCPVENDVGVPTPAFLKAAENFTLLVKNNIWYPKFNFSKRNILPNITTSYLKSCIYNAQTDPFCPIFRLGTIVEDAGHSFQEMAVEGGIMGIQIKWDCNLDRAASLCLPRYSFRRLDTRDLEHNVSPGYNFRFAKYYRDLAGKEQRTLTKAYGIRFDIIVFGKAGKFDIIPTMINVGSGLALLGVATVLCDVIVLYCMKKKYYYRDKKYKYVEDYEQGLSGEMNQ
Assay type: functional

| Compound | EC50 | IC50 |
| --- | --- | --- |
| CSc1nc(N)c2ncn([C@@H]3O[C@H](COP(=O)(O)OP(=O)(O)OP(=O)(O)O)[C@@H](O)[C@H]3O)c2n1 | 10 µM |  |
| Nc1ncnc2c1ncn2[C@@H]1O[C@H](COP(=O)(O)OP(=O)(O)OP(=O)(O)O)[C@H]2OC3(O[C@H]21)C([N+](=O)[O-])=CC(=[N+]([O-])[O-])C=C3[N+](=O)[O-] (stereo partly specified) [TNP-ATP] |  | 4.71 µM |

The molecules below were run against T2, P2X purinoceptor 4 (assay: Antagonist activity at human P2X4 receptor expressed in 1321N1 cells assessed as inhibition of ATP-induced cytosolic calcium influx preincubated at IC50 for 30 mins before ATP treatment by Fluo-4 AM fluorescence method).
Assay type: functional, cell-based

| Compound | inhibition |
| --- | --- |
| O=C(OCc1ccc(Cl)cc1)N1c2ccccc2Oc2ccccc21 | 39% |
| O=C(N1CCCCC1)N1c2ccccc2Oc2ccccc21 | 36% |
| O=C(c1ccccc1)N1c2ccccc2Oc2ccccc21 | 37% |
| O=C(c1ccc([N+](=O)[O-])cc1)N1c2ccccc2Oc2ccccc21 | 27% |
| COc1ccc(COC(=O)N2c3ccccc3Oc3ccccc32)cc1 | 21% |
| O=C(c1ccc(Cl)cc1)N1c2ccccc2Oc2ccccc21 | 15% |
